# From publication PMC4427609 (Drug Design, Development and Therapy, 2015)
# Read-outs that look alike come from different tables or passages of the source.
# How the values were obtained:
# Format in all cases: in vivo, rat
# [1] = test system: Sprague-Dawley rats; details: third day post STZ, mean ± SEM, n=10; for ALP (alkaline phosphatase) / ALT (alanine aminotransferase) / AST (aspartate aminotransferase) / Albumin / Creatinine / GGT (gamma-glutamyl transferase) / Urea: serum
# Method in brief: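 Male SD rats got blank injections (no STZ), one STZ dose, or two STZ doses over 2 days. STZ was freshly dissolved in 0.1 M citrate buffer pH 4.5 and given at 80 mg/kg ip. On day 3 rats were fasted for 18 h with water ad libitum. They were then staged by glucose: Stage 0 <200, Stage 1 200–450, Stage 2 451–750 mg/dL.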
# [2] = test system: Sprague-Dawley rats; assay: Histopathology of liver, kidney and pancreas of STZ-induced diabetic rats; details: hematoxylin and eosin, light microscope
# Method in brief: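 Diabetes was induced in male SD rats with freshly dissolved STZ (0.1 M citrate, pH 4.5), 80 mg/kg ip, two doses over 2 days; diabetic meant fasting glucose >200 mg/dL. Liver, kidney and pancreas from diabetic and nondiabetic rats were taken immediately after sacrifice and fixed in 10% phosphate-buffered formalin. Tissue was paraffin-embedded, cut at 5 μm, H&E-stained and examined by light microscopy.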
# [3] = Serum insulin pharmacokinetics in STZ diabetic and nondiabetic rats; details: insulin 4 IU/kg subcutaneously; result in words
# [4] = test system: STZ diabetic and nondiabetic rats; assay: Effect of insulin dose on STZ diabetic and nondiabetic rats; details: insulin 6 IU/kg subcutaneously, 2 hours, mean ± SEM, n=10
# [5] = Stage 1 diabetic rats (200–450 mg/dL)
# [6] = Stage 2 diabetic rats (451–750 mg/dL)
compound,measurement,setting,value
"CN(N=O)C(=O)N[C@H]1C(O)O[C@H](CO)[C@@H](O)[C@@H]1O (mixture of isomers) [STZ, streptozotocin]",Glucose (heart),[1]; [5],439 ± 20.9 mg/dL
same,Glucose (heart),[1]; [6],668 ± 34.5 mg/dL
same,ALP (alkaline phosphatase),[1]; [5],247±47.5 IU/L
same,ALT (alanine aminotransferase),[1]; [5],88±18.8 IU/L
same,AST (aspartate aminotransferase),[1]; [5],131.4±23.1 IU/L
same,Albumin,[1]; [5],4.5 ± 0.3 g/dL
same,Creatinine,[1]; [5],1.1 ± 0.3 mg/dL
same,GGT (gamma-glutamyl transferase),[1]; [5],3.4±0.8 IU/L
same,Urea,[1]; [5],70.7 ± 10.2 mg/dL
same,ALP (alkaline phosphatase),[1]; [6],322.7±25.5 IU/L
same,ALT (alanine aminotransferase),[1]; [6],80.1±8.1 IU/L
same,AST (aspartate aminotransferase),[1]; [6],151.8±22.9 IU/L
same,Albumin,[1]; [6],4.9 ± 0.2 g/dL
same,Creatinine,[1]; [6],1.6 ± 0.2 mg/dL
same,GGT (gamma-glutamyl transferase),[1]; [6],9.5±4.1 IU/L
same,Urea,[1]; [6],148.8 ± 9.3 mg/dL
same,Histology of kidney sections,[2],tubular atrophy and increased vacuolization of renal tubular epithelial cells
same,Histology of liver sections,[2],clear diffused hepatic steatosis
"insulin: Recombinant human (rh) insulin powder from Biocon, dissolved in Tris buffer (pH 7), injected subcutaneously",AUC of diabetic rats compared to nondiabetic rats,[3],doubled
same,minimum percentage of glucose level,[4]; STZ diabetic rats,13.4%±1%
same,minimum percentage of glucose level,[4]; nondiabetic rats,40.7%±4%
